Measurements published in ChEMBL document CHEMBL1126849, “Synthesis of A-ring fluorinated derivatives of (17 alpha,20E/Z)-[125I]iodovinylestradiols: effect on receptor binding and receptor-mediated target tissue uptake” (J Med Chem, 1993).

Key:
Details in all cases: in vivo
Rattus norvegicus [1] = assay: Biodistribution in uterus / blood of Immature Female rat after 1 hr administration of 3 micro Ci (111 kBq) in the presence of (+E2); format: ADME, organism-based
In short: (§1)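 Same in vivo procedure: immature female Long Evans rats (21–24 days), three to five per group, 3 μCi (111 kBq) tracer i.v. via tail vein in 9% ethanol/saline/1% Tween-80, ± 60 μg estradiol co-injected at 1 h. Uterus %ID/g (gamma counting) divided by blood, or by nontarget organ (muscle, spleen, lungs), %ID/g to give ratios.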

Rattus norvegicus [2] = assay: Biodistribution in blood of Immature Female rat after 1 hr administration of 3 micro Ci (111 kBq) in the presence of (+E2); format: ADME, organism-based
In short: (§2)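 Immature female Long Evans rats (21–24 days, 45–70 g), unanesthetized in retention cages, given 3 µCi (111 kBq) 125I-labeled steroid i.v. via lateral tail vein. Vehicle was ethanol diluted in saline containing 1% Tween-80, giving 9% ethanol final. The blocking group received 60 µg unlabeled estradiol co-injected. Rats were killed under ether by axillary bleeding, and tissues were KCl-washed and gamma-counted. Data are %ID/g, mean ± SE, n=3–5.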

Rattus norvegicus [3] = assay: Biodistribution in thyroid of Immature Female rat after 1 hr administration of 3 micro Ci (111 kBq) in the absence of 60 microg estradiol; format: ADME, organism-based, Thyroid gland
In short: (§3)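 Immature female Long Evans rats (21–24 days, 45–70 g), three to five per group, given 125I-labeled steroid (3 μCi, 111 kBq) by lateral tail vein without anesthesia. Vehicle: ethanol diluted in saline with 1% Tween-80, final ethanol 9%, 0.22 μm filtered. +E2 groups received 60 μg unlabeled estradiol co-injected. Killed under ether at set times; tissues KCl-washed, blotted, weighed, gamma counted; %ID/g, mean with SE.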

Rattus norvegicus [4] = assay: Biodistribution in fat of Immature Female rat after 3 hour administration of 3 micro Ci (111 kBq) in the absence of 60 microg estradiol; format: ADME, organism-based, Adipose tissue; in short: as §2
Rattus norvegicus [5] = assay: Biodistribution in liver of Immature Female rat after 1 hr administration of 3 micro Ci (111 kBq) in the absence of 60 microg estradiol; format: ADME, organism-based; in short: as §2
Rattus norvegicus [6] = assay: Biodistribution in liver of Immature Female rat after 3 hour administration of 3 micro Ci (111 kBq) in the absence of 60 microg estradiol; format: ADME, organism-based; in short: as §2
Rattus norvegicus [7] = assay: Biodistribution in uterus / blood of Immature Female rat after 1 hr administration of 3 micro Ci (111 kBq) in the absence of 60 microg estradiol; format: ADME, organism-based; in short: as §1
Rattus norvegicus [8] = assay: Biodistribution in spleen of Immature Female rat after 5 hour administration of 3 micro Ci (111 kBq) in the absence of 60 microg estradiol; format: ADME, organism-based; in short: as §3
Rattus norvegicus [9] = assay: Biodistribution in muscle of Immature Female rat after 5 hour administration of 3 micro Ci (111 kBq) in the absence of 60 microg estradiol; format: ADME, organism-based, Muscle tissue; in short: as §3
Rattus norvegicus [10] = assay: Biodistribution in uterus of Immature Female rat after 12 hour administration of 3 micro Ci (111 kBq) in the absence of 60 microg estradiol; format: ADME, organism-based
In short: (§4)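 Immature female Long Evans rats (21–24 days, 45–70 g), 3–5 per group, unanesthetized in retention cages, given 3 μCi (111 kBq) 125I-labeled steroid by lateral tail vein. Vehicle: ethanol diluted with saline containing 1% Tween-80, final ethanol 9%. +E2 group co-injected 60 μg unlabeled estradiol (1 h only). Killed under ether; tissues KCl-washed, weighed, gamma-counted. Output: %ID/g (mean, SE) and uterus to blood or nontarget (muscle, spleen, lungs) ratios.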

Rattus norvegicus [11] = assay: Biodistribution in uterus / blood of Immature Female rat after 5 hour administration of 3 micro Ci (111 kBq) in the absence of 60 microg estradiol; format: ADME, organism-based; in short: as §1
Rattus norvegicus [12] = assay: Biodistribution in spleen of Immature Female rat after 1 hr administration of 3 micro Ci (111 kBq) in the absence of 60 microg estradiol; format: ADME, organism-based; in short: as §3
Rattus norvegicus [13] = assay: Biodistribution in uterus of Immature Female rat after 1 hr administration of 3 micro Ci (111 kBq) in the presence of (+E2); format: ADME, organism-based; in short: as §4
Rattus norvegicus [14] = assay: Biodistribution in lungs of Immature Female rat after 1 hr administration of 3 micro Ci (111 kBq) in the absence of 60 microg estradiol; format: ADME, organism-based, Lung; in short: as §2
Rattus norvegicus [15] = assay: Biodistribution in uterus / spleen, muscle, lungs of Immature Female rat after 5 hour administration of 3 micro Ci (111 kBq) in the absence of 60 microg estradiol; format: ADME, organism-based; in short: as §1
Rattus norvegicus [16] = assay: Biodistribution in lungs of Immature Female rat after 1 hr administration of 3 micro Ci (111 kBq) in the presence of (+E2); format: ADME, organism-based, Lung; in short: as §2
Rattus norvegicus [17] = assay: Biodistribution in thyroid of Immature Female rat after 12 hour administration of 3 micro Ci (111 kBq) in the absence of 60 microg estradiol; format: ADME, organism-based, Thyroid gland; in short: as §3
Rattus norvegicus [18] = assay: Biodistribution in uterus / spleen, muscle, lungs of Immature Female rat after 1 hr administration of 3 micro Ci (111 kBq) in the presence of (+E2); format: ADME, organism-based; in short: as §1
Rattus norvegicus [19] = assay: Biodistribution in uterus / blood of Immature Female rat after 3 hour administration of 3 micro Ci (111 kBq) in the absence of 60 microg estradiol; format: ADME, organism-based; in short: as §1
Rattus norvegicus [20] = assay: Biodistribution in fat of Immature Female rat after 5 hour administration of 3 micro Ci (111 kBq) in the absence of 60 microg estradiol; format: ADME, organism-based, Adipose tissue; in short: as §2
Rattus norvegicus [21] = assay: Biodistribution in kidney of Immature Female rat after 1 hr administration of 3 micro Ci (111 kBq) in the presence of (+E2); format: ADME, organism-based; in short: as §2
Rattus norvegicus [22] = assay: Biodistribution in muscle of Immature Female rat after 1 hr administration of 3 micro Ci (111 kBq) in the absence of 60 microg estradiol; format: ADME, organism-based, Muscle tissue; in short: as §3
Rattus norvegicus [23] = assay: Biodistribution in uterus / spleen, muscle, lungs of Immature Female rat after 1 hr administration of 3 micro Ci (111 kBq) in the absence of 60 microg estradiol; format: ADME, organism-based; in short: as §1
Rattus norvegicus [24] = assay: Biodistribution in blood of Immature Female rat after 3 hour administration of 3 micro Ci (111 kBq) in the absence of 60 microg estradiol; format: ADME, organism-based; in short: as §2
Rattus norvegicus [25] = assay: Biodistribution in uterus of Immature Female rat after 1 hr administration of 3 micro Ci (111 kBq) in the absence of 60 microg estradiol; format: ADME, organism-based; in short: as §4
Rattus norvegicus [26] = assay: Biodistribution in kidney of Immature Female rat after 3 hour administration of 3 micro Ci (111 kBq) in the absence of 60 microg estradiol; format: ADME, organism-based; in short: as §2
Rattus norvegicus [27] = assay: Biodistribution in liver of Immature Female rat after 1 hr administration of 3 micro Ci (111 kBq) in the presence of (+E2); format: ADME, organism-based; in short: as §2
Rattus norvegicus [28] = assay: Biodistribution in muscle of Immature Female rat after 1 hr administration of 3 micro Ci (111 kBq) in the presence of (+E2); format: ADME, organism-based, Muscle tissue; in short: as §3
Rattus norvegicus [29] = assay: Biodistribution in spleen of Immature Female rat after 1 hr administration of 3 micro Ci (111 kBq) in the presence of (+E2); format: ADME, organism-based; in short: as §3
Rattus norvegicus [30] = assay: Biodistribution in muscle of Immature Female rat after 3 hour administration of 3 micro Ci (111 kBq) in the absence of 60 microg estradiol; format: ADME, organism-based, Muscle tissue; in short: as §3
Rattus norvegicus [31] = assay: Biodistribution in kidney of Immature Female rat after 12 hour administration of 3 micro Ci (111 kBq) in the absence of 60 microg estradiol; format: ADME, organism-based; in short: as §2

ID/g (Rattus norvegicus [1]) [%]	ID/g (Rattus norvegicus [2]) [%]	ID/g (Rattus norvegicus [3]) [%]	ID/g (Rattus norvegicus [4]) [%]	ID/g (Rattus norvegicus [5]) [%]	ID/g (Rattus norvegicus [6]) [%]	uterus/blood ratio (Rattus norvegicus [7])	ID/g (Rattus norvegicus [8]) [%]	ID/g (Rattus norvegicus [9]) [%]	ID/g (Rattus norvegicus [10]) [%]	ID/g (Rattus norvegicus [11]) [%]	ID/g (Rattus norvegicus [12]) [%]	ID/g (Rattus norvegicus [13]) [%]	ID/g (Rattus norvegicus [14]) [%]	ID/g (Rattus norvegicus [15]) [%]	ID/g (Rattus norvegicus [16]) [%]	ID/g (Rattus norvegicus [17]) [%]	ID/g (Rattus norvegicus [18]) [%]	ID/g (Rattus norvegicus [19]) [%]	ID/g (Rattus norvegicus [20]) [%]	SMILES	further results
3.57	0.28	61	2.04	3.32	2.65	30.4	0.39	0.45	12.64	68.66	0.79	1.02	1.07	26.5	1.95	475	1.02	44.23	1.69	CO[C@H]1C[C@@]2(C)[C@@H](CC[C@@]2(O)/C=C/I)[C@@H]2CCc3c(ccc(O)c3F)[C@H]21	ID/g (Rattus norvegicus [21]): 1.28%; ID/g (Rattus norvegicus [22]): 0.98%; ID/g (Rattus norvegicus [23]): 9.17%; ID/g (Rattus norvegicus [24]): 0.26%; ID/g (Rattus norvegicus [25]): 8.02%; ID/g (Rattus norvegicus [26]): 1.3%; ID/g (Rattus norvegicus [27]): 3.24%; ID/g (Rattus norvegicus [28]): 0.91%; ID/g (Rattus norvegicus [29]): 0.78%; ID/g (Rattus norvegicus [30]): 0.56%; ID/g (Rattus norvegicus [31]): 0.49%
1.12	0.87	217	1.15	2.04	1.51	15.7	0.38	0.29	6.45	27.8	0.59	0.94	0.76	25.79	1.52	1899	0.64	21.19	0.66	CO[C@H]1C[C@@]2(C)[C@@H](CC[C@@]2(O)/C=C\I)[C@@H]2CCc3cc(O)c(F)cc3[C@H]21	ID/g (Rattus norvegicus [21]): 2.83%; ID/g (Rattus norvegicus [22]): 0.58%; ID/g (Rattus norvegicus [23]): 13.04%; ID/g (Rattus norvegicus [24]): 0.45%; ID/g (Rattus norvegicus [25]): 8.36%; ID/g (Rattus norvegicus [26]): 1.02%; ID/g (Rattus norvegicus [27]): 10.39%; ID/g (Rattus norvegicus [28]): 2.3%; ID/g (Rattus norvegicus [29]): 5.3%; ID/g (Rattus norvegicus [30]): 0.38%; ID/g (Rattus norvegicus [31]): 0.29%
